# Only some compounds are listed: those with a hit (about 3.5% of all), similar ones and a draw of the others.
# MrgX1 PAM = positive allosteric modulators of MrgX1, primary screen, HEK293 cells, Fluo-4 calcium flux. Mas-related G-protein coupled receptor member X1 (Homo sapiens), Q96LB2. B-score at 10 µM. hit rate 0.63% among 310,000. FDSS; hits give high values;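 active = plate-corrected calcium response at least 3 library SD above typical, normal starting fluorescence, not activating the receptor alone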;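 note: compound read alongside a low EC10 to EC30 dose of BAM8-22 agonist; peak minus trough fluorescence over baseline measured at the second addition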
# Target sequence (Q96LB2 whole entry, looked up): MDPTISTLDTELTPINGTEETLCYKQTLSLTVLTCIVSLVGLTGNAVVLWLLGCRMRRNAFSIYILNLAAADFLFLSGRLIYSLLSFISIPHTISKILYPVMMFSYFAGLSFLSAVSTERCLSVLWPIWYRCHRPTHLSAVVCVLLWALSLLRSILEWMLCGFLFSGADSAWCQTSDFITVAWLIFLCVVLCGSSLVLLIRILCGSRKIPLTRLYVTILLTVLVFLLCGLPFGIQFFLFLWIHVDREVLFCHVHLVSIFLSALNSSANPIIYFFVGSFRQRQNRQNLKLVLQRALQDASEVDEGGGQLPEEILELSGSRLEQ
# MrgX1 antagonist = antagonists of human MrgX1 receptor, primary screen, HEK293 cells, Fluo-4 calcium flux; Mas-related G-protein coupled receptor member X1 (Homo sapiens), Q96LB2; BAM8-22 antagonism; hits give low values; B-score at 10 µM; hit rate 1.3% among 310,000; AID 588676, 2011;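 active = calcium-response B-score plate-corrected more than 3 library SD below zero, starting fluorescence within 5 deviations, no agonist response on first addition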;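 note: peak minus trough fluorescence over baseline after final BAM8-22 challenge near maximal dose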
# RGS4 block = RGS4 inhibitors, primary screen, cell-based, HEK293 M3R inducible RGS4, calcium flux. Fluo-4 calcium flux; hits give high values; triggered by carbachol at its EC20. B-score at 10 µM. hit rate 0.45% among 310,000;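 active = B-score, a plate-corrected calcium signal, over three deviations above library mean, with baseline fluorescence within five deviations of library mean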;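 note: RGS4 expression induced by doxycycline in cells with stable M3 receptor; B-score is computed from the integrated fluorescence ratio over baseline after carbachol; higher B-score means a larger calcium signal and so more RGS4 inhibition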
# Target sequence (P49798 whole entry, looked up): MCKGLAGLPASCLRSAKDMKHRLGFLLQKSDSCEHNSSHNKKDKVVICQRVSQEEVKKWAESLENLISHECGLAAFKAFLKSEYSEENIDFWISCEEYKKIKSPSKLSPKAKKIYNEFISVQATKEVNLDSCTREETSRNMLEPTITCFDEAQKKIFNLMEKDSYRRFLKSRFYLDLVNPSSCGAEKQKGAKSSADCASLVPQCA
# RGS4 pot = RGS4 potentiators or activators, primary screen, cell-based, HEK293 M3R inducible RGS4, calcium flux; AID 463111, 2010; hit rate 0.92% among 310,000; B-score at 10 µM; carbachol calcium flux Fluo4; hits give low values;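 active = B-score of the integrated calcium signal more than 4 SD below the library mean, with starting fluorescence not abnormally high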;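 note: negative B-score means reduced calcium response which marks RGS4 activation or potentiation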
#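 test system = M3R-expressing HEK293 line, RGS4 induced by doxycycline | probe or stimulus = carbachol at ECmax as muscarinic agonist stimulus | timing = dye loading 30 min 37 °C, buffer rest 30 min RT | signal = calcium dye Fluo4 fluorescence | evaluation = B score from integrated fluorescence ratio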
# MrgX1 agonist = agonists of human MrgX1 receptor, primary screen, HEK293 cells, Fluo-4 calcium flux; B-score at 10 µM; hit rate 0.44% among 310,000; AID 588627, 2011; Mas-related G-protein coupled receptor member X1 (Homo sapiens), Q96LB2; Fluo-4 calcium fluorescence, agonist mode; hits give high values;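 active = calcium response B-score plate-corrected fluorescence ratio at least 3 library SD, with starting fluorescence B-score inside 5 SD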
#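 Test system: HEK293 cells stably expressing human MrgX1 receptor; Input: fifteen thousand cells per well; Dosing: compound delivered in addition one of three; Schedule: overnight seeding, then 1 h dark dye loading; Technique: Fluo-4 NW calcium fluorescence; Measure: B-scored fluorescence response ratio; Controls: positive and negative controls per plate.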
# * hit, by the source's call; i = inactive; nt = no result given.
SMILES,MrgX1 PAM,MrgX1 antagonist,RGS4 block,RGS4 pot,MrgX1 agonist
COc1cc(S(=O)(=O)Nc2ccc(C)cc2)ccc1N=Cc1c(C)[nH]n(-c2ccc(C)cc2)c1=O,i,i,i,i,i
C#CCOCCOCCOCCNc1nc(N2CCN(C(=O)CCCCCCCCCCNC(=O)[C@H](CCCN=C(N)N)n3cc(C[C@@H](C)CC)nn3)CC2)nc(N2CCN(C(=O)CCCCCCCCCCNC(=O)[C@@H]([C@H](C)CC)n3cc(CCCCCN)nn3)CC2)n1,i,i,nt,nt,51*
O=Cc1cn(CC(=O)N2CCc3ccccc32)c2ccccc12,i,i,i,i,i
Cc1c(C=O)c2ccccn2c1C(=O)c1ccc(Cl)c([N+](=O)[O-])c1,i,-4.6*,i,i,i
CCOc1cc(/C=N/NC(=O)c2cc(-c3cccc(OC)c3)nc3ccccc23)ccc1O,i,i,i,i,i
CN1CCN(CCC=C2c3ccccc3Sc3ccc(S(=O)(=O)N(C)C)cc32)CC1,i,i,nt,nt,i
Cc1onc(-c2ccccc2)c1C(=O)NCc1ccccc1F,i,i,i,i,i
CCCCn1c(=O)c2ccccc2n2c(=S)[nH]nc12,i,-5.4*,i,i,i
N#Cc1ccc(CO/N=C/c2ccccc2)cc1,i,i,i,i,i
C=CCC1CCC/C(=N\NS(=O)(=O)c2ccc(C)cc2)C1 (configuration not stated),i,i,i,i,i
CCC(=O)Nc1nnc(S(=O)(=O)N2c3ccccc3CC2C)s1 (configuration not stated),i,i,i,i,i
O=C(N/N=C/c1ccccc1F)c1cccc(NC(=O)c2ccccc2Cl)c1,8.4*,i,i,i,i
CCCN1C(=O)/C(=C/c2ccc(N3CCOCC3)cc2)NC1=S,i,-6.1*,i,i,i
NC(=S)N=Nc1ccc(NN=C(N)N)cc1,i,i,i,i,31*
CCC(=NCc1ccc(Cl)c(Cl)c1)c1nc(-c2ccco2)oc1O,i,i,i,-7.1*,i
O=c1c2ccccc2nc(/C=C/c2c[nH]c3ccccc23)n1CCO,i,i,i,-7.4*,i
CC1CC1C(=O)OCC(=O)NNC(=O)COc1ccc(Br)cc1 (configuration not stated),i,-6.5*,i,i,i
Cn1c(C(=O)N(Cc2ccccc2)Cc2cccs2)cc2sccc21,i,i,i,-7.8*,i
Cc1cc(C)n2nc(SCC(=O)Nc3c(C)n(C)n(-c4ccccc4)c3=O)nc2n1,i,-4.6*,i,i,i
CC(=O)NC1C(=O)Nc2c1cccc2C(F)(F)F (configuration not stated),i,i,i,i,i
Cc1nn(-c2ccccc2)c(N)c1Sc1cccc([N+](=O)[O-])c1,i,i,i,i,i
N#C/C(=C\C=C\c1ccccc1[N+](=O)[O-])C(=O)NC1CCCCC1,14*,i,i,i,i
N#CCC(=O)Nn1c(=S)[nH]c2ccccc2c1=O,i,i,i,i,i
Cc1ccc(/C=N/NC(=O)Cc2cccn2C)cc1,6.7*,i,i,i,i
Cc1ccc(C)c(-c2cc(C(=O)Nc3cccnc3)c3ccccc3n2)c1,i,i,i,-7.6*,i
SMILES,MrgX1 PAM,MrgX1 antagonist,RGS4 block,RGS4 pot,MrgX1 agonist
CN1CCN(CCCNC(=O)c2ccc(/C=C3\Sc4ccccc4N(Cc4ccc(F)cc4)C3=O)cc2)CC1,nt,nt,i,-7.5*,nt
Cc1ccc(-c2nn(-c3ccccc3)cc2/C=C2\SC(=S)N(CC(=O)O)C2=O)cc1,i,i,i,i,i
Cc1cccc(C(=O)NC(=S)NNC(=O)COc2c(C)cccc2C)c1,i,i,i,i,27*
COc1ccc(NC(=O)CN(C)C(=O)c2cc(-c3ccc(Cl)cc3)nc3ccccc23)cc1,i,i,i,-8*,i
N/C(=N\OC(=O)c1ccc(=O)n(Cc2ccccc2)c1)c1ccccn1,i,-5.1*,i,i,i
COC(=O)[C@@H]1CCCN1C(=O)[C@@H](NC(=O)OC(C)(C)C)C(C)C,i,i,i,i,i
CCN(CC)CCCOC(=O)c1ccc(OC)cc1O,i,i,i,i,i
Cc1ccc(C(=O)NC(=S)NNC(=O)COc2ccccc2C)cc1,i,i,i,-8.7*,i
COc1ccc(C2=CC(c3sccc3C)n3nnnc3N2)cc1 (configuration not stated),i,i,i,i,i
CN1CCN(c2ncnc3scc(-c4ccccc4Cl)c23)CC1,i,i,i,i,i
C=CC[n+]1c(-c2ccc(Cl)cc2Cl)csc1Nc1c(C)n(C)n(-c2ccccc2)c1=O,i,i,i,i,28*
C#CCOCCOCCOCCNc1nc(N2CCN(C(=O)CCCCCCCCCCNC(=O)[C@H](CO)n3cc(CCCCCN)nn3)CC2)nc(N2CCN(C(=O)CCCCCCCCCCNC(=O)[C@H](CCCN=C(N)N)n3cc(C[C@@H](C)CC)nn3)CC2)n1,i,i,nt,nt,70*
CC(=O)Nc1ccc(S(=O)(=O)N2CCC(C(N)=O)(N3CCCCC3)CC2)cc1,i,i,i,i,i
Cc1cccc(-c2cc(C(=O)N/N=C/c3cccnc3)c3ccccc3n2)c1,i,i,i,i,i
Cc1ccc(S(=O)(=O)CCC(=O)Nc2ccccc2Br)cc1,i,i,i,i,i
CC1(C)N=C(SCC(=O)Nc2ccc(Cl)cc2)C(c2ccc(Cl)cc2)=N1,i,i,i,-8*,i
O=C(OCC(=O)N(Cc1ccccc1)Cc1ccccc1)c1ccccc1NCCO,i,i,i,-9.3*,i
COc1ccc(C(=O)Nc2ncccc2C)cc1S(=O)(=O)N1CCOCC1,i,i,i,i,i
COc1cc(CNC(C)(C)C)cc(Br)c1OCc1cccs1,i,-6.1*,i,i,i
COc1ccc(CNC(=O)C(c2cccs2)N(Cc2ccco2)C(=O)Cc2cccs2)cc1 (configuration not stated),i,i,i,-7.4*,i
Cc1ccc(S(=O)(=O)N(C)c2ccc(OC(=O)CN3C(=O)NC4(CCCC4)C3=O)cc2)cc1C,i,i,i,i,i

# Screening data (PubChem)
